Apaf-1 inh: inhibitors of human Apaf-1 apoptosome | actives 0.71% (n = 330,000) | O14727 | inhibition, % at 20 µM | reconstituted apoptosome caspase-3 activity, DEVD-Rh110 fluorescence; active = inhibition of at least 40% at 20 µM;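 also: plate controls were DMSO wells for no effect and DEVD-CHO caspase inhibitor wells for full effect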
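Assay system – apoptosome proteins · Medium – Hepes buffer, pH 7.5 · Also added – cytochrome c with DEVD-Rh110 · Timing – 30 min compound preincubation, 50 min activation, room temperature · Detection – Rh110 fluorescence, excitation 480 nm, emission 540 nm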
PAFAH1B3 FP inh: blocks human PAF acetylhydrolase 1B catalytic subunit 3; recombinant PAFAH1B3, FP-rhodamine probe, fluorescence polarization; Q15102; actives 0.28% (n = 340,000); inhibition, % at 3.39 µM;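 active = inhibition above the screen-wide average of all tested compounds plus 3 SD, cut at about 25% in these data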;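 also: 0% = enzyme with DMSO only and 100% = wells lacking PAFAH1B3 protein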
PAFAH2 FP inh: PAFAH2 (human) inhibition. Q99487. recombinant PAFAH2, FP-rhodamine activity probe, fluorescence polarization. inhibition, % at 3.39 µM. actives 0.99% (n = 340,000). AID 492956;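 active = inhibition above the mean over all tested compounds plus 3 SD, cut at about 30% in these data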;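 also: inhibitors block probe labeling of enzyme so polarization drops; 0% = enzyme with DMSO and 100% = wells lacking PAFAH2 protein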
TDP2 inh: TDP2 (human) inhibition, absorbance primary screen; O95551; recombinant TDP2, T5PNP hydrolysis, p-nitrophenol absorbance 415 nm; inhibition, % at 12.8 µM; actives 0.34% (n = 370,000);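 active = inhibition above the mean of all tested compounds plus 3 SD, set per campaign, cut at about 25% in these data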;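 also: 0% = DMSO with enzyme and 100% = buffer with substrate but no TDP2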
Target sequence (O95551 whole entry, looked up): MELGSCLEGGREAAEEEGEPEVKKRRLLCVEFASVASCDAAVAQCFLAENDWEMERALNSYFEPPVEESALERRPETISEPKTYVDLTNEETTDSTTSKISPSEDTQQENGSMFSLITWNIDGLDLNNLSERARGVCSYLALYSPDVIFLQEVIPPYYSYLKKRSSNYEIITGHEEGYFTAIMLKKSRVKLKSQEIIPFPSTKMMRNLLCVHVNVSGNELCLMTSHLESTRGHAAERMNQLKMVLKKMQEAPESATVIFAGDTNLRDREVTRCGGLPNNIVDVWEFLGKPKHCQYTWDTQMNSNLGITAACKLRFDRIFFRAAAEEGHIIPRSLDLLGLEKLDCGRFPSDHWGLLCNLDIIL
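Material: recombinant human TDP2; quantity: TDP2 enzyme at 120 nM final; medium: Tris-HCl pH 7.5 with MgCl2; compound: single concentration, 12.8 µM nominal, with 1% DMSO; incubation: 2 h enzyme incubation at 37 °C; signal: epi absorbance; measure: percent inhibition; benchmarks: high control without enzyme, low control DMSO plus TDP2; repeats: singlicate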
PAFAH1B2 FP inh: inhibitors of human PAFAH1B2. P68402. recombinant PAFAH1B2, FP-rhodamine activity probe, fluorescence polarization. inhibition, % at 3.39 µM. actives 1.2% (n = 340,000). AID 492953;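 active = inhibition above the mean of all tested compounds plus 3 SD, cut at about 24% in these data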;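 also: 0% = enzyme with DMSO and 100% = wells lacking PAFAH1B2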
Target sequence (P68402 whole entry, looked up): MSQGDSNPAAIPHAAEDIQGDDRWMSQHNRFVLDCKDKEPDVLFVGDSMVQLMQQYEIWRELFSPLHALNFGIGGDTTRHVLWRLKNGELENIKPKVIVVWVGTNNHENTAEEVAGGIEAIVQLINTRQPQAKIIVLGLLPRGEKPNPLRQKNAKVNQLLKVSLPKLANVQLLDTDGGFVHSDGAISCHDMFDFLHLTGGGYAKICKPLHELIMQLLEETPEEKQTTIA
An asterisk follows results filed as active; nt = no result shown. This is a sample that favours compounds with a hit; in the whole collection about 2.3% have one here.

SMILES	Apaf-1 inh	PAFAH1B3 FP inh	PAFAH2 FP inh	TDP2 inh	PAFAH1B2 FP inh
O=C(COC(=O)c1cccc(Cl)c1Cl)NCc1cccs1	4	8	33*	-5	3
CCC[C@H]1[C@@H](NC(=O)NCC)CC[C@@]23CCCN2C(=O)CCC[C@@H]13	nt	nt	nt	-8	nt
CC1=NN(c2ccccc2)C(=O)/C1=C/c1ccc[nH]1	-138	3	6	-2	1
CCCCNC(=O)c1sc(=S)n2c1[nH]c(=O)c1ccccc12	3	31*	38*	17	26*
O=C(Cc1cc(=O)[nH][nH]1)N/N=C/c1ccccc1Cl	77*	nt	nt	-2	nt
O=C(COC(=O)c1nc(Cl)ccc1Cl)Nc1ncc(Cl)cc1Cl	7	51*	52*	-10	61*
Nc1ccc2nc(-c3cccc(-c4nc5ccc(N)cc5[nH]4)c3)[nH]c2c1	14	31*	7	-5	24*
CCN1CCN(S(=O)(=O)c2ccc(Cl)c(C(=O)NC3CCCC3)c2)CC1	4	-5	6	2	11
O=C(Nc1cccc(Cl)c1)N1CCN2C(=O)c3ccccc3C12c1ccccc1 (stereo not drawn)	10	-3	-6	0	25*
Cc1c(C)c2c(OCC(=O)N3CCC(C(=O)O)CC3)cc3c(c2oc1=O)CCC(C)(C)O3	-4	2	78*	nt	0
CCc1ccc(NC(=O)CSc2nc(CSc3ccc(C)cc3)cc(=O)[nH]2)cc1	1	2	2	-20	54*
Cc1ccc(C(=O)NCC(=O)OCC(=O)NCC(F)(F)F)cc1	0	8	9	-3	-7
O=C(OCCc1ccccc1)c1cc(O)c(O)c(O)c1	11	12	17	7	55*
COC1=C[C@H](C(=O)NCc2ccccn2)[C@H](C)[C@@H](c2ccccc2)CC1=O	nt	nt	nt	11	nt
COc1ccc(-c2cc(C(F)F)n3ncc(C(=O)n4ccnc4C)c3n2)cc1	9	5	30*	-6	-1
Cc1c(C)c2c(OCC(=O)Nc3ccc(CCO)cc3)cc3c(c2oc1=O)CCC(C)(C)O3	17	6	56*	5	-2
O=C1CSC(=S)N1Cc1cccs1	nt	-3	-1	-12	4
CCOc1cc2[nH]c(=O)n(CCCC(=O)NCc3ccc(OC)cc3)c(=O)c2cc1OCC	0	4	2	14	32*
COc1cc(C(=O)OCC(=O)N2CCOCC2)c([N+](=O)[O-])cc1OC	0	-3	2	-1	-4
COc1cccc(OCCNC(=O)CSc2ccc(C(F)(F)F)cc2[N+](=O)[O-])c1	11	-2	2	0	28*
Cc1nn(-c2ccccc2)c2c1C(c1ccc(Br)s1)C(C#N)=C(N)O2 (stereo not drawn)	nt	12	19	nt	3
CC1CCC(C(C)C)C(OC(=O)CSc2nnc(N)s2)C1 (stereo not drawn)	5	2	7	-5	27*
CCOC(=O)c1sc(NC(=O)CN(CC(C)C)CC(C)C)c(C(=O)OCC)c1C	-19	16	0	-3	33*
CC(C)(N[C@@H](Cc1ccccc1)C(=O)NCC(c1ccccc1)c1ccccc1)C(=O)NC1CCCCC1	nt	nt	nt	-6	nt
O=C(NCc1ccccc1)[C@@H]1CCCN1C(=O)[C@H]1CCCN1C(=O)c1ccccc1F	nt	nt	nt	2	nt
SMILES	Apaf-1 inh	PAFAH1B3 FP inh	PAFAH2 FP inh	TDP2 inh	PAFAH1B2 FP inh
CCCC(=O)Nc1cc(S(=O)(=O)N(CC)CC)ccc1Cl	4	2	11	5	1
Cc1ccc(C)c(NC(=O)COC(=O)c2ccc3c(c2)OCO3)c1	-2	16	20	-4	2
CCC(C)N(Cc1ccc(OC)cc1OC)S(=O)(=O)c1cc(Br)ccc1Br (stereo not drawn)	nt	nt	nt	7	nt
O=C(Nc1ccccc1Cl)Oc1ccc(-c2ccccc2)cc1	11	7	-1	-15	60*
Cc1[nH]nc(-c2ccc(O)cc2O)c1Oc1ccccc1	16	5	1	-1	27*
Nc1nc(O)c(N=Nc2ccc(S(N)(=O)=O)cc2)c(=O)[nH]1	-10	nt	nt	-9	nt
CN(C)c1ccc(NC(=O)C2C3C=CC(C3)C2C(=O)O)cc1 (stereo not drawn)	29	2	-5	45*	-3
C#CCNC(=O)C[C@H]1C[C@@]2(C(=O)OC)C(=C[C@H](C3CCCC3)O[C@@H]2C)N(CCc2ccc(OC)c(OC)c2)C1=O	nt	nt	nt	-4	nt
Cc1cc(/C=C2\C(=N)N3N=C(c4ccco4)SC3=NC2=O)c(C)n1Cc1ccccc1	6	13	16	-9	36*
COc1ccccc1CNC(=O)c1c(N)n(CCCN2CCOCC2)c2nc3ccccc3nc12	nt	5	5	-10	5
COC(=O)C1CN(Cc2ccc(OC)cc2)CCS(=O)(=O)N1Cc1cn(Cc2ccc(C)cc2)nn1 (stereo not drawn)	nt	nt	nt	-4	nt
Nc1c(/C=C2/C=CC(=O)C(O)=C2)c(=O)nc2sc(CC(=O)N3CCCCC3)nn12	4	19	35*	-13	54*
CCC1(CC)Cc2ccccc2C2=C(C(=O)N3CCCCC3)C(=O)C(=O)N21	-13	4	4	1	17
CCOc1cc2c(C#N)c(N(CC)CC)nc(N)c2c(N)n1	29	-3	-2	-1	12
CSc1nc(N)nc(SCC(=O)Nc2ccc(Cl)cc2)c1C#N	19	-7	-25	6	-4
N#Cc1ccc(S(=O)(=O)N2CCCc3nc(-c4ccccc4)ccc32)cc1	nt	nt	nt	12	nt
COC(=O)c1ccc(S(=O)(=O)NCc2ccc(OC)cc2)n1C	-1	7	4	1	29*
Cc1ccc(CCNC(=O)C2CCCN(S(=O)(=O)c3c(C)noc3C)C2)cc1 (stereo not drawn)	-4	4	6	-1	27*
Cn1c(-c2c(N)n(CCc3ccccc3)c3nc4ccccc4nc23)nc2ccccc21	-4	13	11	nt	4
Cc1ccc(SCC(=O)NC(C)c2ccccc2)cc1 (stereo not drawn)	6	0	0	4	34*
CC(C)(C)OC(=O)N1CCC[C@@H]1C(=O)N1CCC[C@H]1C(=O)NCc1ccccc1	nt	nt	nt	-3	nt
CN(C(=O)COC(=O)c1ccc2c(c1)NC(=O)CS2)C1CCS(=O)(=O)C1 (stereo not drawn)	11	-3	-9	7	-2

Compound activity (PubChem BioAssay)
